Results: ChEMBL document CHEMBL1138456 (J Med Chem, 2009)
≈ marks a conversion by molar mass, not a printed value.

Tests used:
[1] = Chemical stability assessed as half life at pH 2 by HPLC; type: physicochemical; conditions: buffer
[2] = Aqueous solubility in water by shake flask method; type: physicochemical
In short: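 Solubility: about 5 mg solid per 1 mL deionized water, unbuffered, in triplicate. Samples were vortexed, sonicated and protected from light, then tumbled at 25 °C for 1 day. They were centrifuged, filtered and diluted, and analyzed by HPLC with UV detection at 215 nm.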

[3] = Stability assessed as half life at pH 8.0 in presence of calf intestine alkaline phosphatase; type: ADME, tissue-based; conditions: cattle
In short: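 Prodrug in 50 mM sodium phosphate pH 7.4 was incubated with calf intestinal alkaline phosphatase (0.000125 units/µL) in 10 mM Tris pH 8.0 at 37 °C for 30 min. Reactions were quenched with NaCl and MeOH/acetonitrile, held on ice for 30 min and centrifuged. Dephosphorylation half-life is in minutes.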

[4] = Clearance in rat at 5 mg/kg, iv; type: ADME, organism-based; design: dose 5 mg/kg, route intravenous; conditions: in vivo
[5] = Half life in rat at 5 mg/kg, iv; type: ADME, organism-based; design: dose 5 mg/kg, route intravenous; conditions: in vivo
[6] = Chemical stability assessed as half life at pH 9 by HPLC; type: physicochemical; conditions: buffer
[7] = Chemical stability assessed as half life at pH 5 by HPLC; type: physicochemical; conditions: buffer
[8] = Chemical stability assessed as half life at pH 7.4 by HPLC; type: physicochemical; conditions: buffer
[9] = Cmax in Sprague-Dawley rat plasma at 5 mg/kg, po coadministered with RTV; type: ADME, organism-based; design: dose 5 mg/kg, route oral
In short: (§1)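 Male Sprague-Dawley-derived rats (0.25-0.35 kg, n = 3) were given oral gavage doses equivalent to 5 mg/kg parent (5 mg equiv/kg). Prodrugs were given in 5% dextrose in water. Parents were given in ethanol/propylene glycol formulation. For LPV species, a 5 mg/kg RTV gavage dose was given first. Plasma was analyzed by reversed-phase HPLC with an internal standard. Cmax is in µg/mL and AUC in µg·h/mL.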

[10] = AUC in Sprague-Dawley rat plasma at 5 mg/kg, po coadministered with RTV; type: ADME, organism-based; design: dose 5 mg/kg, route oral; in short: as §1
Rattus norvegicus = assay: AUC in Sprague-Dawley rat plasma at 5 mg/kg, po; type: ADME, organism-based; design: dose 5 mg/kg, route oral; conditions: in vivo; in short: as §1
[11] = AUC in po dosed Beagle dog at dose molar equivalent to 5 mg/kg RTV coadministered with LPV-OMP dosed as 5% dextrose containing solution; type: ADME, organism-based, Canis lupus familiaris; design: dose 5 mg/kg, route oral; conditions: plasma
In short: (§2)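 Male and female beagle dogs (8-12 kg, n = 3) were dosed orally at 5 mg equiv/kg of parent. Parents were dissolved in 5% dextrose with 20% ethanol, 30% propylene glycol and 2 equiv methanesulfonic acid. Prodrugs were dissolved in 5% dextrose. Plasma was measured by reversed-phase HPLC with an internal standard. Cmax is in µg/mL and AUC in µg·h/mL.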

[12] = AUC in po dosed Beagle dog at dose molar equivalent to 5 mg/kg RTV coadministered with LPV dosed as 5% dextrose containing solution; type: ADME, organism-based, Canis lupus familiaris; design: dose 5 mg/kg, route oral; conditions: plasma; in short: as §2
[13] = Cmax in po dosed Beagle dog at dose molar equivalent to 5 mg/kg RTV coadministered with LPV dosed as 5% dextrose containing solution; type: ADME, organism-based, Canis lupus familiaris; design: dose 5 mg/kg, route oral; conditions: in vivo; in short: as §2
[14] = Cmax in po dosed Beagle dog at dose molar equivalent to 5 mg/kg RTV coadministered with LPV-OMP dosed as 5% dextrose containing solution; type: ADME, organism-based, Canis lupus familiaris; design: dose 5 mg/kg, route oral; conditions: in vivo; in short: as §2

SMILES | half-life [1] [min] | solubility thermodynamic [2] [µg/mL] | half-life [3] [min] | also measured
Cc1cccc(C)c1OCC(=O)N[C@@H](Cc1ccccc1)[C@H](C[C@H](Cc1ccccc1)NC(=O)[C@H](C(C)C)N1CCCNC1=O)OCOP(=O)([O-])[O-].[Na+].[Na+] | 468 | > 5000 | 13.9 | 
CC(C)c1nc(CN(C)C(=O)N[C@H](C(=O)N[C@@H](Cc2ccccc2)C[C@H](OP(=O)([O-])[O-])[C@H](Cc2ccccc2)NC(=O)OCc2cncs2)C(C)C)cs1.[Na+].[Na+] |  |  |  | clearance [4]: 43 mL/min/kg; half-life [5]: 13.8 min
CC(C)c1nc(CN(C)C(=O)N[C@H](C(=O)N[C@@H](Cc2ccccc2)C[C@H](OC(OP(=O)([O-])[O-])C(C)C)[C@H](Cc2ccccc2)NC(=O)OCc2cncs2)C(C)C)cs1.[Na+].[Na+] (stereo not given in full) |  |  | > 30 | 
Cc1cccc(C)c1OCC(=O)N[C@@H](Cc1ccccc1)[C@@H](O)C[C@H](Cc1ccccc1)NC(=O)[C@H](C(C)C)N1CCCNC1=O [LOPINAVIR] |  | 7 (≈ 11.1 µM) |  | Cmax [9]: 1550 ng/mL; AUC [10]: 9280 ng·h/mL
CC(C)c1nc(CN(C)C(=O)N[C@H](C(=O)N[C@@H](Cc2ccccc2)C[C@H](O)[C@H](Cc2ccccc2)NC(=O)OCc2cncs2)C(C)C)cs1 [RITONAVIR] |  |  |  | AUC (Rattus norvegicus): 3530 ng·h/mL; AUC [11]: 4430 ng·h/mL; AUC [12]: 2190 ng·h/mL; Cmax [13]: 1320 ng/mL; Cmax [14]: 2130 ng/mL

Now from value to molecule, other results behind:

half-life [1] [min] | solubility thermodynamic [2] [µg/mL] | half-life [3] [min] | SMILES | also measured
516 | > 5000 | 7 | CC(C)c1nc(CN(C)C(=O)N[C@H](C(=O)N[C@@H](Cc2ccccc2)C[C@H](OCOP(=O)([O-])[O-])[C@H](Cc2ccccc2)NC(=O)OCc2cncs2)C(C)C)cs1.[Na+].[Na+] | 
 |  | 31.7 | CCCC(O[C@@H](C[C@H](Cc1ccccc1)NC(=O)[C@@H](NC(=O)N(C)Cc1csc(C(C)C)n1)C(C)C)[C@H](Cc1ccccc1)NC(=O)OCc1cncs1)OP(=O)([O-])[O-].[Na+].[Na+] (stereo not given in full) | 
< 15 | > 5000 | 14.8 | CC(O[C@@H](C[C@H](Cc1ccccc1)NC(=O)[C@@H](NC(=O)N(C)Cc1csc(C(C)C)n1)C(C)C)[C@H](Cc1ccccc1)NC(=O)OCc1cncs1)OP(=O)([O-])[O-].[Na+].[Na+] (stereo not given in full) | half-life [6]: > 100 days; half-life [7]: 76 min; half-life [8]: 12 days
< 15 | > 5000 | 20.4 | Cc1cccc(C)c1OCC(=O)N[C@@H](Cc1ccccc1)[C@H](C[C@H](Cc1ccccc1)NC(=O)[C@H](C(C)C)N1CCCNC1=O)OC(C)OP(=O)([O-])[O-].[Na+].[Na+] (stereo not given in full) | half-life [6]: > 100 days; half-life [7]: 133 min; half-life [8]: 19 days
